Calls of active or inactive are those of the source. The rule behind the calls is not given here.
How the values were obtained:
[1] = test system: Rattus norvegicus; test: Antinociceptive activity in Sprague-Dawley rat assessed as reduction in formalin-evoked paw licking duration at 3 mg/kg, po administered 4 hrs prior to formalin challenge and measured between 0 to 15 mins post formalin challenge; format: functional, organism-based
[2] = Clearance in Sprague-Dawley rat at 1 mg/kg, iv or 5 mg/kg, po by LC-MS analysis; format: ADME, organism-based; conditions: in vivo
Method in brief: (§1)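 Rats (n = 3 per route) were dosed at 1 mg/kg iv (70% PEG400 in HPBCD/saline) or 5 mg/kg po (70% PEG400 in 0.5% CMC/saline), fasted overnight to 4 h post-dose. Jugular-catheter blood (~100 µL) was sampled to 24 h into 400 µL acetonitrile to stop esterases. Samples were quantified by HPLC-MS/MS, with noncompartmental analysis.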

[3] = biological target: Cytochrome P450 3A5 (Homo sapiens, UniProt P20815); test: Inhibition of recombinant human CYP3A5; format: ADME
Sequence of Cytochrome P450 3A5 (P20815 whole entry): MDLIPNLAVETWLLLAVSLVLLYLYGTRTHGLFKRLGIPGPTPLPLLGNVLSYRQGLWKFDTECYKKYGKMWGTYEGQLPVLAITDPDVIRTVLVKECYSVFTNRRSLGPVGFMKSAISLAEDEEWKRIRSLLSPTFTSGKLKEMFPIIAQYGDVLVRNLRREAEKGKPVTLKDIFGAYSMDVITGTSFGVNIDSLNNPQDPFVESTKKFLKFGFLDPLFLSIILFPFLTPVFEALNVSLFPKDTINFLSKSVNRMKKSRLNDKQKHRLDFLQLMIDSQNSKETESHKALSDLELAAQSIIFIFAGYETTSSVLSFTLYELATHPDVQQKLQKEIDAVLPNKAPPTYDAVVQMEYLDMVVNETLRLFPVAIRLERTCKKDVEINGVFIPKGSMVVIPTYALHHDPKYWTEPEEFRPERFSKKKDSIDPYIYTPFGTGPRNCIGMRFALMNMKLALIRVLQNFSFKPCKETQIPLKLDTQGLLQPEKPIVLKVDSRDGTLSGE

[4] = Inhibition of BCRP (unknown origin) at 10 uM; format: ADME; conditions: human
[5] = Volume of distribution at steady state in Sprague-Dawley rat at 1 mg/kg, iv or 5 mg/kg, po by LC-MS analysis; format: ADME, organism-based; conditions: in vivo, read-out: Vdss; method in brief: as §1
[6] = biological target: hERG (KCNH2) (Homo sapiens, UniProt Q12809); test: Inhibition of human ERG
Sequence of hERG (KCNH2) (Q12809 whole entry): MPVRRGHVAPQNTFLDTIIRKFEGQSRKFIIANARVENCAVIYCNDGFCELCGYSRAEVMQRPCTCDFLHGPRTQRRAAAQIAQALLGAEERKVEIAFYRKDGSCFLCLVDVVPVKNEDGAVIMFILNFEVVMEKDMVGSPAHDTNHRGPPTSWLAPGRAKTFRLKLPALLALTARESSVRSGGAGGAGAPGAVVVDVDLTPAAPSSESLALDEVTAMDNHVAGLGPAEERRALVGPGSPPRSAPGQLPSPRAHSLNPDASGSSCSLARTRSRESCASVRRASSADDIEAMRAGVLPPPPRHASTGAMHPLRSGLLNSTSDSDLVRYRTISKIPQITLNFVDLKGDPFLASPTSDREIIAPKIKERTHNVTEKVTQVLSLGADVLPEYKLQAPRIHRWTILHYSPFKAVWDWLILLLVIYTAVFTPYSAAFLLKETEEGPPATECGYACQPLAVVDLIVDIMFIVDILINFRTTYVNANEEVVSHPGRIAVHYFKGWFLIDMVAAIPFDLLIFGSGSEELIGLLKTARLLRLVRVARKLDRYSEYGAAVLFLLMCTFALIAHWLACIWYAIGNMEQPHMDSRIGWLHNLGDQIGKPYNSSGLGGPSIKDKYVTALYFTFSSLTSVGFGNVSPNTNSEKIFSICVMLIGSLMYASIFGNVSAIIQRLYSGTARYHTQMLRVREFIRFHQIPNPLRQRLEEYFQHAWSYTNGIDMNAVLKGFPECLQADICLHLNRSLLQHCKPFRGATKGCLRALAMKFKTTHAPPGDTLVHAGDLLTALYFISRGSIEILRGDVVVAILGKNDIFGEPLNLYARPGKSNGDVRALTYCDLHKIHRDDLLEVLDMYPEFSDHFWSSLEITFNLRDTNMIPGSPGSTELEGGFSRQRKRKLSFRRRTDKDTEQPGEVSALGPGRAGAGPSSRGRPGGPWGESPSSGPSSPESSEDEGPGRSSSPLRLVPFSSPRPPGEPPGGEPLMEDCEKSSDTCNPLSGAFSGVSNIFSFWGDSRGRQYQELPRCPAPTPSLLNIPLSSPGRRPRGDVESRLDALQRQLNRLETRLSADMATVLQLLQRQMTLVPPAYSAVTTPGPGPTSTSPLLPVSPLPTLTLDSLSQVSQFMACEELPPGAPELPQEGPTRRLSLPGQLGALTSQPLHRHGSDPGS

[7] = test system: Rattus norvegicus; test: Antinociceptive activity in po dosed Sprague-Dawley rat brain assessed as inhibition of CES1c activity measured after 4 hrs post dose in presence of FP-Rh probe by gel-based ABPP assay; format: functional
Method in brief: (§2)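 Male Sprague Dawley rats, 6–12 weeks old, given single oral doses (0.03–10 mg/kg) in 0.5% methylcellulose at 5 mL/kg. Brains were taken 4 h post-dose and forebrain sections excised from one hemisphere. Brain proteome was labeled with FP-Rh (1 µM, 30 min) and analyzed by SDS-PAGE with in-gel fluorescence. Band intensity was normalized to vehicle.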

[8] = Volume of distribution at steady state in Beagle dog at 1 mg/kg, iv or 1 mg/kg, po by LC-MS analysis; format: ADME, organism-based, Canis lupus familiaris; conditions: in vivo, read-out: Vdss
Method in brief: (§3)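 Male beagle dogs (n = 3 per route), 10–12 months old, were dosed at 1 mg/kg iv or po in PEG400/ethanol/PBS (7/2/1), fasted overnight to 2 h post-dose. Peripheral venous blood was sampled to 24 h into K2EDTA and plasma frozen at −80 °C. Plasma was quantified by HPLC-MS/MS, with noncompartmental analysis.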

[9] = test system: Rattus norvegicus; test: Antinociceptive activity in po dosed Sprague-Dawley rat brain assessed as inhibition of MGLL activity measured after 4 hrs post dose in presence of FP-Rh probe by gel-based ABPP assay; format: functional; method in brief: as §2
[10] = Substrate activity at BCRP (unknown origin) at 10 uM; format: ADME; conditions: human
[11] = Clearance in Beagle dog at 1 mg/kg, iv or 1 mg/kg, po by LC-MS analysis; format: ADME, organism-based, Canis lupus familiaris; conditions: in vivo; method in brief: as §3
[12] = biological target: ATP-dependent translocase ABCB1 (Homo sapiens, UniProt P08183); test: Inhibition of P-gp (unknown origin) at 10 uM; format: ADME
Sequence of ATP-dependent translocase ABCB1 (P08183 whole entry): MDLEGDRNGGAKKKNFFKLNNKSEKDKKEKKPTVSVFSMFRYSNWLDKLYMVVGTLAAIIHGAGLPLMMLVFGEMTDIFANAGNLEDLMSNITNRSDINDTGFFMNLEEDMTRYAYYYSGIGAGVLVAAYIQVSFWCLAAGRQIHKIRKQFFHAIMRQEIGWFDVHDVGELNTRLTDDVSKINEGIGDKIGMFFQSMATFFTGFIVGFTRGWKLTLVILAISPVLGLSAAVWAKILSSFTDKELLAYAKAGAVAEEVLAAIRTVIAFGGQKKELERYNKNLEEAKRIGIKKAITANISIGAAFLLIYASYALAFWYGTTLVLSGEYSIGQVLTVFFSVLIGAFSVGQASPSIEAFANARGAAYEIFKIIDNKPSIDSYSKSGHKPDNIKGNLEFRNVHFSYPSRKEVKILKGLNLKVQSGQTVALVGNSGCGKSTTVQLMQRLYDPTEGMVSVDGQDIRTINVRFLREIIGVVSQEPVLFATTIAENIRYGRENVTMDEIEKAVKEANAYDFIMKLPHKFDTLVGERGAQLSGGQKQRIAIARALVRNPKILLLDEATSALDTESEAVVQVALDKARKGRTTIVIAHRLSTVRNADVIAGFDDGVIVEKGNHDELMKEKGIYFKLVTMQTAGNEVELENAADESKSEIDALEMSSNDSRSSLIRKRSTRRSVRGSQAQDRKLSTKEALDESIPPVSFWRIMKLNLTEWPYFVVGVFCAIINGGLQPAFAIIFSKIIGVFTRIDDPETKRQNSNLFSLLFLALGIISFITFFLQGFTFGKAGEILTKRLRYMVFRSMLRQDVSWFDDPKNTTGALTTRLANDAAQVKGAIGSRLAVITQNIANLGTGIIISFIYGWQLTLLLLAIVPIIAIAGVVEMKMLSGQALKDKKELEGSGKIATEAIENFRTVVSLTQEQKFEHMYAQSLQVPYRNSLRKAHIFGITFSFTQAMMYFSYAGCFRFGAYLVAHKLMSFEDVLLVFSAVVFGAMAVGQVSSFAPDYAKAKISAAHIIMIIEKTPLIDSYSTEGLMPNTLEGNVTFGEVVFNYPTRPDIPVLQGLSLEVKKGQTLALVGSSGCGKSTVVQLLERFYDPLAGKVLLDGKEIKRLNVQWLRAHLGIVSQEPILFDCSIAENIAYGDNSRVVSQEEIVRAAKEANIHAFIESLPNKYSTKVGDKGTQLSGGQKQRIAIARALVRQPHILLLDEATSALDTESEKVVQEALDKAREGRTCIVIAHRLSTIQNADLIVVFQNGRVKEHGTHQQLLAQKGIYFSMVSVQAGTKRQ

[13] = biological target: Cytochrome P450 2C19 (Homo sapiens, UniProt P33261); test: Inhibition of recombinant human CYP2C19; format: ADME
Sequence of Cytochrome P450 2C19 (P33261 whole entry): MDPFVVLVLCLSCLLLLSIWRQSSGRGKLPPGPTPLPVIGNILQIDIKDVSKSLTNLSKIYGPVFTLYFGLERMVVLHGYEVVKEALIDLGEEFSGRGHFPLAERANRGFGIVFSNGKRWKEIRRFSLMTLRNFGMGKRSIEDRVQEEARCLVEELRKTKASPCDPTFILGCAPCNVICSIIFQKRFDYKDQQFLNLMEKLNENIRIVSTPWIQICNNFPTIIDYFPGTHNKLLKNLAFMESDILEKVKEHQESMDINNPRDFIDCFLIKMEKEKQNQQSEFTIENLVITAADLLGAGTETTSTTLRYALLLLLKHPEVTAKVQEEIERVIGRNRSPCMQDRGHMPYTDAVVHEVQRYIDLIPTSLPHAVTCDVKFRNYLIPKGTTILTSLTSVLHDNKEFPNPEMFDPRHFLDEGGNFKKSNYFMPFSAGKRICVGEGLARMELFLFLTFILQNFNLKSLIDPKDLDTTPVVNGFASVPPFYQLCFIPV

[14] = biological target: Cytochrome P450 2D6 (Homo sapiens, UniProt P10635); test: Inhibition of recombinant human CYP2D6; format: ADME
Sequence of Cytochrome P450 2D6 (P10635 whole entry): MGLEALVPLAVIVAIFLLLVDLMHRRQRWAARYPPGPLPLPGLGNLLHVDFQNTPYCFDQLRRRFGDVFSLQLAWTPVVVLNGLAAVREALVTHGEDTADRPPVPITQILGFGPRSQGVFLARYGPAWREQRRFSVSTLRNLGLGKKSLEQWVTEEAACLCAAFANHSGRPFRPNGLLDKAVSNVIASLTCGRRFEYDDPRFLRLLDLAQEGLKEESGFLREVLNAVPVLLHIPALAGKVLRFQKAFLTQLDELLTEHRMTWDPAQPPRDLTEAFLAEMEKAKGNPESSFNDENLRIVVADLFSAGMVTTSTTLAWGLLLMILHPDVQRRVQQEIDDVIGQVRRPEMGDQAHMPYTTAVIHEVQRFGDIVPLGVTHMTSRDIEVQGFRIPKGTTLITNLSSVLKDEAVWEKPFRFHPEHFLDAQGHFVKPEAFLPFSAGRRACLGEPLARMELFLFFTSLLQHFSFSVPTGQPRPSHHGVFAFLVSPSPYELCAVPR

[15] = Intrinsic clearance in human liver microsomes; format: ADME, Microsome; conditions: read-out: CLH
[16] = Cmax in Beagle dog at 1 mg/kg, po by LC-MS analysis; conditions: in vivo
[17] = Tmax in Sprague-Dawley rat at 1 mg/kg, iv or 5 mg/kg, po by LC-MS analysis; format: ADME, organism-based; conditions: in vivo; method in brief: as §1
[18] = Oral bioavailability in Sprague-Dawley rat at 5 mg/kg by LC-MS analysis; format: ADME, organism-based; conditions: in vivo; method in brief: as §1
[19] = test system: Rattus norvegicus; test: Antinociceptive activity in Sprague-Dawley rat assessed as reduction in formalin-evoked paw licking duration at 3 mg/kg, po administered 4 hrs prior to formalin challenge and measured between 10 to 30 mins post formalin challenge; format: functional, organism-based
[20] = biological target: Cytochrome P450 3A4 (Homo sapiens, UniProt P08684); test: Inhibition of recombinant human CYP3A4; format: ADME
Sequence of Cytochrome P450 3A4 (P08684 whole entry): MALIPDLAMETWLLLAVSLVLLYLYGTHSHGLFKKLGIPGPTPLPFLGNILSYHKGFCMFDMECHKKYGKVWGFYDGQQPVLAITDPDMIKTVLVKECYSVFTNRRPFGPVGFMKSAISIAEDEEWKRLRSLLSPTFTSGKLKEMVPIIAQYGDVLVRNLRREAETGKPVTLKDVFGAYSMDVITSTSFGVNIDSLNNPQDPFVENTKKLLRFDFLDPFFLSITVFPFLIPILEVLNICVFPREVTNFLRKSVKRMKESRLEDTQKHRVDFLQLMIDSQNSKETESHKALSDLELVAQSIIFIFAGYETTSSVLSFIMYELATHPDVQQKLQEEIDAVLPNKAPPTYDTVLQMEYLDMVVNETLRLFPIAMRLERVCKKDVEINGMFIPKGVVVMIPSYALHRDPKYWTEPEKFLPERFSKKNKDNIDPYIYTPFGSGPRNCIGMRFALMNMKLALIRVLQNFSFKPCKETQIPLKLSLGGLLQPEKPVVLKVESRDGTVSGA

[21] = biological target: T1, Monoglyceride lipase (Rattus norvegicus) (UniProt Q8R431); test: Inhibition of MGLL in rat brain membrane homogenates at 0.001 to 10 uM preincubated for 30 mins followed by FP-Rh addition after 30 mins by gel-based ABPP assay; format: cell membranes
T1 sequence (whole entry): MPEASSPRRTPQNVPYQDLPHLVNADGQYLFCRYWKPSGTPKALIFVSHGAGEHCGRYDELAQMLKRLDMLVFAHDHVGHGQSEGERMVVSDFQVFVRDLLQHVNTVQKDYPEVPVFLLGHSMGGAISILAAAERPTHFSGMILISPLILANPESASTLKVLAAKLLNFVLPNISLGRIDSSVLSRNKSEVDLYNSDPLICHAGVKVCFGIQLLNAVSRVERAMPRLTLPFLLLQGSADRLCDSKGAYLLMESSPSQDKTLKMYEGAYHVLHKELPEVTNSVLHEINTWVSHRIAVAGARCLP
Method in brief: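 Brain protein homogenates (1 mg/mL) treated with compound 0.001–10 µM or DMSO, 30 min at 37°C, then 1 µM FP-Rh (MGLL) or HT-01 (ABHD6), 30 min at 25°C.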

[22] = Cmax in Sprague-Dawley rat at 5 mg/kg, po by LC-MS analysis; format: ADME, organism-based; design: dose 5 mg/kg, route oral; conditions: in vivo; method in brief: as §1
[23] = biological target: T2, Platelet-activating factor acetylhydrolase (Homo sapiens, UniProt Q13093); test: Inhibition of PLA2G7 derived from human PC3 cell lysates preincubated for 30 mins followed by JW912 addition after 30 mins by gel-based ABPP assay; format: subcellular, Lysate
T2 sequence (Q13093 whole entry): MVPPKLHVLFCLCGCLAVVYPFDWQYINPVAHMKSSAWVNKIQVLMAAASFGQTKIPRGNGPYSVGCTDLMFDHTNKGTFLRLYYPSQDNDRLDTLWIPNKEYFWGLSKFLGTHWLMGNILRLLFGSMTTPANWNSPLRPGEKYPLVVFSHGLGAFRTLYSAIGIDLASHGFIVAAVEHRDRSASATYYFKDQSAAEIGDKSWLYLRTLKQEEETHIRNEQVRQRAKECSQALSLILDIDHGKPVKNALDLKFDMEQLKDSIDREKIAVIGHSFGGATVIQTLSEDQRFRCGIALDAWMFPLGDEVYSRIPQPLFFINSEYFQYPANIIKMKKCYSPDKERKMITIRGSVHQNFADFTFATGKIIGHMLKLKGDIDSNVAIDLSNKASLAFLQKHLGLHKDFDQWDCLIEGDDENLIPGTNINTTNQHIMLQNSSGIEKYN

SMILES: O=C(OC(C(F)(F)F)C(F)(F)F)N1CCN(Cc2ccc(C(F)(F)F)cc2N2CCCC2)CC1 [ELCUBRAGISTAT]
- Activity [1]: Active
- clearance [2]: 14.7 mL/min/kg
- IC50 [3]: > 50 µM
- inhibition (INH) [4]: Not Active
- Vd [5]: 3.2 L/kg
- IC20 [6]: 7 µM
- ED50 [7]: 1.2 mg/kg
- Vd [8]: 1.2 L/kg
- ED50 [9]: 0.5 mg/kg
- Activity [10]: Not Active
- clearance [11]: 6.3 mL/min/kg
- inhibition (INH) [12]: Not Active
- IC50 [13]: > 50 µM
- IC50 [14]: 6.5 µM
- microsomal CLint [15]: 19 µL/min/mg
- Cmax [16]: 777 nM
- Tmax [17]: 8 h
- bioavailability [18]: 64%
- Activity [19]: Active
- IC50 [20]: > 50 µM
- inhibition [21]: Active
- Cmax [22]: 688 nM
- IC50 [23]: > 10 µM

Reference: ChEMBL document CHEMBL4308843, “Identification of ABX-1431, a Selective Inhibitor of Monoacylglycerol Lipase and Clinical Candidate for Treatment of Neurological Disorders” (J Med Chem, 2018)
